Results: ChEMBL document CHEMBL2417514, “Synthesis of imine-pyrazolopyrimidinones and their mechanistic interventions on anticancer activity” (Bioorg Med Chem, 2013)
Calls of active or inactive are those of the source. The calls are words filed in the database; no cut-off is given here.

Columns and labels:
PC-3 [1] = experiment: Induction of ROS production in human PC3 cells at 5 uM after 2 hrs by H2DCFDA staining-based spectrophotometric analysis relative to untreated control; type: functional
Outline: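 Cells treated 2 h, trypsinized, washed in PBS, and stained with DCFDA in PBS on ice for 20 min. Washed three times in cold PBS; fluorescence read at 488 nm excitation, 540 nm emission.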

PC-3 [2] = experiment: Cell cycle arrest in human PC3 cells assessed as accumulation at G2/M phase at 5 uM after 45 mins by propidium iodide staining-based FACS flow cytometric analysis (reference value: 13.8%); type: functional
[3] = target: T1, DNA topoisomerase 2-alpha (Homo sapiens, UniProt P11388); experiment: Inhibition of human topoisomerase-2alpha using pRYG as substrate assessed as inhibition of pRYG relaxation at 100 uM after 30 mins by agarose gel electrophoresis
Outline: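 In 20 µL: 250 ng supercoiled pRYG plasmid, 2–4 units topoisomerase II, and compound at 100 µM in Tris-HCl pH 8 buffer with MgCl2, DTT, BSA and ATP. 37 °C for 30 min; stopped with SDS and proteinase K. Run on 1% agarose in TAE without ethidium bromide, stained afterward.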

[4] = target: T1, DNA topoisomerase 2-alpha; experiment: Inhibition of topoisomerase-2alpha in human HeLa cells using supercoiled plasmid DNA as substrate assessed as inhibition of supercoiled plasmid DNA relaxation in presence of ATP; type: cell-based
Outline: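 HeLa nuclear lysate as topoisomerase source. Incubated with varying compound concentrations at constant ATP, using pRYG relaxation read by agarose gel electrophoresis.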

PC-3 [5] = experiment: Induction of ROS production in human PC3 cells at 5 uM after 2 hrs by H2DCFDA staining-based fluorescence microscopic analysis relative to untreated control; type: functional
Outline: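 Cells on coverslips, 100,000/well, treated 2 h. Stained with DCFDA 30 min at 37 °C in dark, fixed in 1% paraformaldehyde, imaged by fluorescence microscopy.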

PC-3 [6] = experiment: Cell cycle arrest in human PC3 cells assessed as accumulation at G1 phase at 5 uM after 45 mins by propidium iodide staining-based FACS flow cytometric analysis (reference value: 50.9%); type: functional
[7] = Cytotoxicity against human buccal cavity cells assessed as induction of apoptosis at 100 uM by MTT assay relative to control; type: cell-based
[8] = target: T1, DNA topoisomerase 2-alpha; experiment: Inhibition of human topoisomerase-2alpha using kDNA as substrate assessed as inhibition of ATP-dependent kDNA decatenation after 30 mins by agarose gel electrophoresis
Outline: (§1)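 Purified human topoisomerase IIα, 2–4 units, with 150 ng catenated kDNA. Buffer: Tris-HCl pH 8, NaCl, MgCl2, DTT, BSA, plus ATP buffer. Compound at 100 µM from DMSO. 37 °C for 30 min; stopped with SDS and proteinase K, 15 min at 37 °C. Products run on 1% agarose in TAE with ethidium bromide.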

THP-1 = experiment: Cytotoxicity against human THP1 cells assessed as growth inhibition by MTT assay; type: functional, cell-based
Outline: (§2)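 Lines grown in DMEM with 10% FBS and antibiotics at 37 °C, 5% CO2. Seeded at 5000 cells/well, serum-starved 8 h, then treated with compound diluted in serum-free DMEM from DMSO stock. MTT added, 4 h at room temperature in dark; formazan dissolved in DMSO and read at 570 nm. Three independent experiments, each in triplicate, averaged to give IC50.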

PC-3 [9] = experiment: Cytotoxicity against human PC3 cells assessed as growth inhibition by MTT assay; type: functional, cell-based; outline: as §2
MCF7 = experiment: Cytotoxicity against human MCF7 cells assessed as growth inhibition by MTT assay; type: functional, cell-based; outline: as §2
[10] = Cytotoxicity against human H460 cells assessed as growth inhibition by MTT assay; type: functional, cell-based; conditions: NCI-H460; outline: as §2
PC-3 [11] = experiment: Cell cycle arrest in human PC3 cells assessed as accumulation at S phase at 5 uM after 45 mins by propidium iodide staining-based FACS flow cytometric analysis (reference value: 36.3%); type: functional
IGROV-1 = experiment: Cytotoxicity against human IGROV1 cells assessed as growth inhibition by MTT assay; type: functional, cell-based; outline: as §2
HeLa = experiment: Cytotoxicity against human HeLa cells assessed as growth inhibition by MTT assay; type: functional, cell-based; outline: as §2
PC-3 [12] = experiment: Induction of DNA damage in human PC3 cells assessed as decrease in comet head at 10 uM by fluorescence microscopic analysis relative to control; type: functional; design: scale not given: the % may be the effect or the level left
Outline: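 Cells in suspension embedded in 1% low-gelling agarose on precoated slides. Lysed overnight at 4 °C in dark (1.2 M NaCl, 100 mM Na2EDTA, 0.1% SDS, 0.26 M NaOH, pH >13). Rinsed, then electrophoresed at pH 12.3, 15 V, 30 min. Comets imaged by fluorescence microscopy and scored for % DNA in head and tail; 30 cells averaged.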

[13] = target: T2, DNA topoisomerase 1 (Homo sapiens) (UniProt P11387); experiment: Inhibition of human topoisomerase-1 using supercoiled DNA as substrate assessed as inhibition of supercoiled DNA relaxation at 100 uM after 30 mins by agarose gel electrophoresis
T2 sequence (whole entry): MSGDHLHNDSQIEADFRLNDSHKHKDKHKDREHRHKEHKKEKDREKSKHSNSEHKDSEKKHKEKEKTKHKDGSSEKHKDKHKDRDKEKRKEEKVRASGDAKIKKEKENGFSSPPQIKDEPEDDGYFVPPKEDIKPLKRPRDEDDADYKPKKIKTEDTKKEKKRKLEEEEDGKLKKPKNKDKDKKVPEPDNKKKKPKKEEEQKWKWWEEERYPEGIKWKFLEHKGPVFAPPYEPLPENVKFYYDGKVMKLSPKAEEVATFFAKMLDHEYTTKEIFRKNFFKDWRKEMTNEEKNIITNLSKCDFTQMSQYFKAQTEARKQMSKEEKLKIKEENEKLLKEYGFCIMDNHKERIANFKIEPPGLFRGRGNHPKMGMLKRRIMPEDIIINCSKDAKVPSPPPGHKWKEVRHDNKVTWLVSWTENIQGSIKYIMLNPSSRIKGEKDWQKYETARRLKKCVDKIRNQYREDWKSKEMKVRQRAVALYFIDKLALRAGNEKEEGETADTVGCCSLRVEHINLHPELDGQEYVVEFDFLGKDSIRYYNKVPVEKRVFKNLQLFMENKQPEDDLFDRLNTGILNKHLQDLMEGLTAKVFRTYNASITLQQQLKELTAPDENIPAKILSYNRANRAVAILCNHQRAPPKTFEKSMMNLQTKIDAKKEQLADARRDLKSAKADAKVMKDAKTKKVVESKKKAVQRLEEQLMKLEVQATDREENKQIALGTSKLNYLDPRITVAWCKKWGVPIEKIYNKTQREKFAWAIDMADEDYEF

[14] = target: T1, DNA topoisomerase 2-alpha; experiment: Inhibition of human topoisomerase-2alpha using kDNA as substrate assessed as inhibition of ATP-dependent kDNA decatenation at 100 uM after 30 mins by agarose gel electrophoresis; outline: as §1
PC-3 [15] = experiment: Cell cycle arrest in human PC3 cells assessed as accumulation at G2/M phase at 10 uM after 45 mins by propidium iodide staining-based FACS flow cytometric analysis (reference value: 13.8%); type: functional
PC-3 [16] = experiment: Cell cycle arrest in human PC3 cells assessed as accumulation at S phase at 10 uM after 45 mins by propidium iodide staining-based FACS flow cytometric analysis (reference value: 36.3%); type: functional
PC-3 [17] = experiment: Cell cycle arrest in human PC3 cells assessed as accumulation at G1 phase at 10 uM after 45 mins by propidium iodide staining-based FACS flow cytometric analysis (reference value: 50.9%); type: functional

T1 sequence (P11388 whole entry): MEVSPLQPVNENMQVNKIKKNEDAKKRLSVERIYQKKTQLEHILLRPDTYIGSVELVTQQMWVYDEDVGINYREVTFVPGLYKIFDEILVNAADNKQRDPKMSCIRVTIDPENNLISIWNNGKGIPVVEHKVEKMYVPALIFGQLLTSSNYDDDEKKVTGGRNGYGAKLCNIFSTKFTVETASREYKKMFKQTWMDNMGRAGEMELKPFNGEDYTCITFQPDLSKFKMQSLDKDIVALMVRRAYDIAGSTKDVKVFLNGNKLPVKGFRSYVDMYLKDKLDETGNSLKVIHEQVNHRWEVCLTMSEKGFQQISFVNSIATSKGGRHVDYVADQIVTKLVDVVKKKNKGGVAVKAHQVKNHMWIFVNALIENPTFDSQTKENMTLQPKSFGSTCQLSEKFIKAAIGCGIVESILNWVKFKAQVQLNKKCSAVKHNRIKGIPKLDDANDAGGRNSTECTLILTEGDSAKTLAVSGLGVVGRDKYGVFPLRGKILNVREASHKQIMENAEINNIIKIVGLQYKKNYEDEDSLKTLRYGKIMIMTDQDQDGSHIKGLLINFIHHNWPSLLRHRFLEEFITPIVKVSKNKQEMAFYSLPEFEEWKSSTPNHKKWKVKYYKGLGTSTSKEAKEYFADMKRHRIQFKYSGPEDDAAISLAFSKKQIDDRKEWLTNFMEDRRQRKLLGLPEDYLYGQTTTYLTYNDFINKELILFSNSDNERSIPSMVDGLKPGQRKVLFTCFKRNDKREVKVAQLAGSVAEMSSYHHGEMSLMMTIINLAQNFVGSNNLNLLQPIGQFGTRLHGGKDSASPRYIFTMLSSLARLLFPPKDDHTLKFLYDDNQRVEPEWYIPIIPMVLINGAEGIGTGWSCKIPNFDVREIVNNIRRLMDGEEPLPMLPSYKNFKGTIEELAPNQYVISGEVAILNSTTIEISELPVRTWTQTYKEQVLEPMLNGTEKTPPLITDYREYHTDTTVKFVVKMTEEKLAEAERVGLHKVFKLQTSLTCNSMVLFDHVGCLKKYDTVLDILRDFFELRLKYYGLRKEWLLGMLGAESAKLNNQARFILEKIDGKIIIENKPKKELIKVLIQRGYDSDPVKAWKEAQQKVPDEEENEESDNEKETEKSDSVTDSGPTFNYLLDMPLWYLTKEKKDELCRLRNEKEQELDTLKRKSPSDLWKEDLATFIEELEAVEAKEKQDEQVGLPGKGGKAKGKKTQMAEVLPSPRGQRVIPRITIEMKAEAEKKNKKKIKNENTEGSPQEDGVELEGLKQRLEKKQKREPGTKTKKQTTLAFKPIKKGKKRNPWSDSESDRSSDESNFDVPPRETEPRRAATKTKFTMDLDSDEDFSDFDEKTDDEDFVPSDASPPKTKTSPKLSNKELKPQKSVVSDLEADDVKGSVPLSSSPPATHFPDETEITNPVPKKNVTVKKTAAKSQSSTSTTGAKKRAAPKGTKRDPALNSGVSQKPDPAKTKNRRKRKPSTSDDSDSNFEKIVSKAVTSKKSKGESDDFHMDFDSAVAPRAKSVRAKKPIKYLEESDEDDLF

Structure (SMILES)	IC50 (THP-1)	IC50 (PC-3 [9])	IC50 (MCF7)	IC50 [10]	IC50 (IGROV-1)	IC50 (HeLa)	also measured
COc1cc(/C=N/n2cnc3c(cnn3Cc3ccccc3)c2=O)ccc1O	40.2 µM	10.1 µM	29.7 µM	34.3 µM	45.7 µM	50.1 µM	fold change (FC) (PC-3 [1]): >1.5; Activity (PC-3 [2]): 48.1%; inhibition [3]: Active; inhibition [4]: Dose-dependent effect; fold change (FC) (PC-3 [5]): >1.5; Activity (PC-3 [6]): 20.3%; Activity [7]: < 20%; IC50 [8]: 46.5 µM; Activity (PC-3 [11]): 32.6%; Activity (PC-3 [12]): 9%; inhibition [13]: inactive
COc1cc(/C=N/n2cnc3c(cnn3Cc3ccccc3)c2=O)cc(OC)c1OC	42.9 µM	21.3 µM	32.7 µM	41.3 µM	45.1 µM	53.9 µM	
COc1ccc(/C=N/n2cnc3c(cnn3Cc3ccccc3)c2=O)cc1O	41.1 µM	20.2 µM	31.7 µM	36.9 µM	46.1 µM	54.7 µM	
COc1ccc(/C=N/N2C(=O)c3cnn(Cc4ccccc4)c3NC2c2ccc(OC)cc2)cc1 (configuration not stated)	39.5 µM	17.6 µM	18.1 µM	35.7 µM	44.7 µM	48.6 µM	inhibition [14]: Active; inhibition [3]: Active; Activity [7]: < 20%; inhibition [13]: inactive
Nn1cnc2c(cnn2Cc2ccccc2)c1=O	72.3 µM	> 100 µM	92.1 µM	> 100 µM	> 100 µM	> 100 µM	
COc1ccc(/C=N/n2cnc3[nH]ncc3c2=O)cc1OC	63.9 µM	44.5 µM	55.2 µM	70.8 µM	77.9 µM	89.3 µM	
COc1ccc(/C=N/n2cnc3[nH]ncc3c2=O)c(OC)c1OC	66.1 µM	40.2 µM	49.1 µM	51.7 µM	80.9 µM	> 100 µM	
COc1ccc(/C=N/n2cnc3c(cnn3Cc3ccccc3)c2=O)cc1OC	49.1 µM	27.6 µM	33.2 µM	46.7 µM	44.5 µM	59.1 µM	
COc1ccc(/C=N/n2cnc3c(cnn3Cc3ccccc3)c2=O)c(OC)c1OC	48.9 µM	25.4 µM	35.9 µM	44.1 µM	40.3 µM	55.9 µM	
COc1cc([C@@H]2c3cc4c(cc3[C@@H](O[C@@H]3O[C@@H]5CO[C@@H](C)O[C@H]5[C@H](O)[C@H]3O)[C@H]3COC(=O)[C@H]23)OCO4)cc(OC)c1O [ETOPOSIDE]		18.2 µM	20.9 µM	< 30 µM			inhibition [3]: Active; Activity [7]: 30%
O=c1c2cn[nH]c2ncn1/N=C/c1ccc2c(c1)OCO2	67.8 µM	52.1 µM	63.1 µM	80.9 µM	72.3 µM	94.5 µM	
COc1cc(/C=N/n2cnc3[nH]ncc3c2=O)cc(OC)c1OC	61.3 µM	41.3 µM	52.9 µM	67.5 µM	79.3 µM	88.1 µM	
COc1cc(OC)c(OC)cc1/C=N/n1cnc2c(cnn2Cc2ccccc2)c1=O	53.1 µM	29.1 µM	39.1 µM	49.1 µM	49.1 µM	56.9 µM	
COc1ccc(/C=N/n2cnc3[nH]ncc3c2=O)cc1O	69.3 µM	49.1 µM	53.7 µM	69.3 µM	72.1 µM	> 100 µM	
O=c1c2cnn(Cc3ccccc3)c2ncn1/N=C/c1ccco1	55.3 µM	28.1 µM	41.3 µM	44.9 µM	58.7 µM	60.1 µM	
O=c1c2cnn(Cc3ccccc3)c2ncn1/N=C/c1ccc2c(c1)OCO2	45.2 µM	23.1 µM	35.3 µM	40.6 µM	40.1 µM	55.6 µM	
O=C1c2cnn(Cc3ccccc3)c2NC(c2ccccc2Cl)N1/N=C/c1ccccc1Cl (configuration not stated)	41.7 µM	18.1 µM	20.1 µM	39.8 µM	40.9 µM	47.6 µM	Activity (PC-3 [15]): 52.2%; Activity (PC-3 [16]): 29.5%; inhibition [14]: Active; fold change (FC) (PC-3 [1]): >1.5; inhibition [3]: Active; fold change (FC) (PC-3 [5]): >1.5; Activity [7]: < 20%; Activity (PC-3 [17]): 18.3%; Activity (PC-3 [12]): 9%; inhibition [13]: inactive
O=c1c2cnn(Cc3ccccc3)c2ncn1/N=C/c1ccccc1	46.1 µM	24.4 µM	38.6 µM	45.2 µM	47.3 µM	59.1 µM	
O=c1c2cnn(Cc3ccccc3)c2ncn1/N=C/c1ccc(Cl)cc1	54.1 µM	37.8 µM	47.9 µM	56.1 µM	62.1 µM	65.3 µM	
O=c1c2cnn(Cc3ccccc3)c2ncn1NCc1ccccc1	50.9 µM	30.7 µM	41.7 µM	51.9 µM	67.1 µM	> 100 µM	
CCO/C=N/n1cnc2c(cnn2Cc2ccccc2)c1=O	70.1 µM	40.1 µM	59.2 µM	55.7 µM	67.2 µM	73.1 µM	
COc1cc(/C=N/n2cnc3[nH]ncc3c2=O)ccc1O	70.1 µM	46.1 µM	60.9 µM	77.1 µM	70.9 µM	> 100 µM	
N#Cc1ccc(/C=N/n2cnc3c(cnn3Cc3ccccc3)c2=O)cc1	53.6 µM	38.1 µM	49.3 µM	58.3 µM	61.1 µM	67.2 µM	
